Screening data as filed in PubChem.
Shown are actives, neighbours in structure and some others; about 4.4% of the full set was active somewhere.
Calb FLC – affects C. albicans growth with fluconazole. hit rate 0.57% among 300,000. growth inhibition, % (test concentration not listed). AID 1979. C. albicans CaCi-2 (fluconazole-resistant clinical isolate) + fluconazole, Alamar Blue growth, 48 h;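 active means growth inhibition above about 58% in most replicates, limit read from the data, passing the limit was not always enough; inconclusive means exactly half the replicates above a set limit; inactive means most replicates below a set limit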;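 further: all wells also contain fluconazole at 8 µg/ml as a sub-toxic cotreatment; 0% = median of DMSO wells and 100% = median of geldanamycin control wells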
T cruzi inh – T. cruzi replication inhibition | T. cruzi beta-gal in NIH3T3, luminescence, 90 h | inhibition, % (no concentration beside the values) | hit rate 1.4% among 300,000 | AID 1885;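 active means mean inhibition across valid replicates above about 55%, limit read from the data; inconclusive means mean below that limit but half or more replicates reach it; inactive means mean below it, under half of replicates reach it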;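 further: signal also drops with host cell toxicity which is not excluded here; 0% = plate median of DMSO wells and 100% = zero luminescence signal; higher percent means less beta-gal luminescence so fewer parasites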
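System: NIH/3T3 fibroblasts plus reporter T. cruzi. Medium: DMEM plus 2% FBS. Probe or stimulus: 5000 reporter trypomastigotes per well. Compound: single 50 nL compound addition per well in DMSO. Incubation: co-culture of at least 90 h after 3 h attachment. Detection: GalScreen β-gal luminescence, detergent lysis, 60 min. Evaluation: parasite load inhibition, %.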
HSF1 activator – increases HSF-1 driven luciferase reporter signal; AID 504408; NIH3T3-HGL HSF-1 luciferase reporter, MG132, 8 h; 100% = twice DMSO control signal; hit rate 1.7% among 300,000; activation, % at 9 µM;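 active means mean replicate activation of at least 50% with a set share of replicates each reaching 50%; inconclusive means only one of those two conditions met; inactive means mean below 50% and too few replicates reaching it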;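 further: 0% = median of the neutral control wells and 100% = twice that signal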
HIF activator – HIF pathway transcriptional activation | activation, % at 7.5 µM (by protocol) | U2OS HRE-luciferase reporter, luminescence; normalized: DMSO 0%, desferrioxamine 100% | hit rate 0.32% among 300,000;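 active means mean activation of at least 10% of the iron chelator positive control signal, with at least half of replicates also reaching 10%; inconclusive means mean and replicate majority disagree about reaching 10%; inactive means mean and most replicates under 10%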
HSF1 inh – HSF1 inhibition | NIH3T3-HGL HSE-luciferase, MG132-induced, luminescence 8 h; stronger effect = lower value | activity change, negative = inhibition, % at 7.5 µM (by protocol) | hit rate 0.77% among 300,000 | AID 2098;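 active means more than half of replicate wells show activity change below -50%, luminescence cut by over half; inconclusive means some wells, but at most half, below -50%; inactive means no replicate well below -50%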;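 further: luciferase reports HSF-1 transcriptional activity via heat shock element; 0% = median of DMSO wells and -100% = zero luminescence signal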
* hit, by the source's call; ? = inconclusive; . = no result shown.

SMILES	Calb FLC	T cruzi inh	HSF1 activator	HIF activator	HSF1 inh
Cc1cccc(N2C(=O)CSC2c2cccnc2)c1 (stereo unspecified)	-3	-4	1	0	1
CN(C)S(=O)(=O)c1ccc(C(=O)NC2CCCc3ccccc32)cc1 (stereo unspecified)	-6	-3	21	0	-6
N/C(=N\OC(=O)c1ccc([N+](=O)[O-])cc1Cl)c1ccccn1	23	39	-16	-3	-10
Cc1ccc2nc(-c3sc4nc(C)cc(C)c4c3N)[nH]c2c1	17	26	-66	-1	-61*
COc1ccc(NC(=O)Nc2cccs2)cn1	-9	-1	6	0	1
Cc1nc2c(-c3ccccc3)cnn2c(N)c1-c1ccccc1	2	14	-89	-9	-87*
COc1ccc(Cl)cc1S(=O)(=O)NC(C)C(=O)NCCCn1ccnc1 (stereo unspecified)	2	-2	-6	-1	-1
COC(=O)Cn1c(N)[n+](Cc2ccccc2)c2ccccc21	3	-3	-7	-2	-5
CC1Cc2ccccc2N1CC(=O)NC(=O)NC1CCCCC1 (stereo unspecified)	22	1	-53	0	?
CCN(CC)c1nc2c(s1)C(=O)CC(C)(C)C2	-5	5	-13	1	13
COc1cc2c(cc1OC)CN(C(=O)c1ccc(S(=O)(=O)N(C)c3ccccc3)cc1)CC2	12	11	-14	0	-3
COc1ccccc1OCCSc1nc2ccccc2n1CC(O)CO (stereo unspecified)	-2	-15	-8	1	-1
O=C(Nc1ccc(OCc2ccccc2Cl)cc1)c1cccnc1	114*	0	10	-4	6
O=[N+]([O-])c1ccccc1CSc1ccccn1	7	2	4	0	2
Cc1ccc(C)c(OCCC(=O)NCCc2ccc(S(N)(=O)=O)cc2)c1	16	-7	3	0	0
O=C(CSc1ncnc2c1oc1ccccc12)c1cccs1	-1	7	21	1	21
O=C(N/N=C/c1ccc([N+](=O)[O-])cc1)c1ccc(COc2ccccc2-c2ccccc2)cc1	-4	61*	-2	0	-3
Cc1ccc(NC(=O)c2cc(NC(=O)c3ccccc3C(=O)O)ccc2N2CCCCC2)cc1	57	-3	60*	-1	26
Cc1ccc(NC(=O)Cn2ccc([N+](=O)[O-])n2)cc1C	-6	3	-14	0	-6
CC(=O)c1[nH]c(C)c(C(=O)N2CCCC(Nc3ccc(C(C)C)cc3)C2)c1C (stereo unspecified)	-5	0	4	-9	-1
CCOC(=O)c1cc(-c2ccc(F)cc2)n(CCC(=O)NC2CCN(Cc3ccccc3)CC2)c1C	-4	78*	-3	0	5
COc1cccc(OC)c1C(=O)Nc1ccc2c(c1)Cc1ccccc1-2	-4	18	27	1	29
CC(CCc1ccccc1)NC(=O)Cn1cccc1C(=O)c1ccccc1 (stereo unspecified)	-10	23	1	-1	7
CCc1n[nH]c(=S)n1/N=C/c1ccc(-c2ccc(Br)cc2)o1	-3	-17	3	22*	-2
O=C(NNC(=O)c1cccnc1SCc1cccc([N+](=O)[O-])c1)c1ccc(F)cc1	13	-8	-1	1	0
SMILES	Calb FLC	T cruzi inh	HSF1 activator	HIF activator	HSF1 inh
COC(=O)c1c(NC(=O)COc2ccc(Cl)cc2)sc2c1CC(C)(C)NC2(C)C	32	65*	-8	-1	1
O=C(COC(=O)CN1C(=O)C2CCCCC2C1=O)NNC(=O)c1ccc(Cl)cc1 (stereo unspecified)	-5	3	-6	-1	4
O=C(/C=C/c1ccc(O)c(O)c1)c1ccccc1O	-11	-17	92*	5	76
Cc1ccc(S(=O)(=O)N(CC(=O)N2CCC(C)CC2)Cc2ccccc2F)cc1	0	35	-4	-1	-2
CCOC(=O)c1sc2nc(-c3cccnc3)ccc2c1N	-4	6	75*	2	36
NS(=O)(=O)c1ccc(CCNC(=O)c2ccc(Cl)s2)cc1	-1	1	3	0	-4
CCOC(=O)c1sc2c(c1C)C(c1cccs1)C1=C(CCCC1=O)N2 (stereo unspecified)	1	40	79*	0	28
CCN(CC)C(=O)COc1ccc(C=O)cc1OC	5	12	75*	-1	38
O=C(/C=C/c1ccc2c(c1)OCO2)Nc1ccc(Cl)cn1	-49	14	85*	3	36
O=C(N/N=C/c1cc(Br)ccc1O)C(c1ccncc1)N1CCOCC1 (stereo unspecified)	20	-11	-2	12*	5
CC(C)c1ccc(-n2cnn(-c3ncccc3[N+](=O)[O-])c2=O)cc1	6	6	54*	2	26
O=c1c2cc(Br)ccc2nc(-c2cccc(C(F)(F)F)c2)n1O	90*	-8	-7	0	0
Cc1ccc(C)c(SCC(=O)Nc2cccnc2Cl)c1	123*	-7	-13	-1	2
Cc1ccccc1OCC(=O)NCCCNC(=O)c1cccnc1	-4	8	56*	0	14
COc1ccc(C2CC(c3ccccc3)=NN2C(=O)COC(=O)c2cccc(S(=O)(=O)N3CCOCC3)c2)cc1 (stereo unspecified)	8	72*	5	0	12
O=C(O)CCn1[nH]c(=O)ccc1=O	-2	-3	58*	-24	12
CCC(=O)Nc1cccc(NC(=S)NC(=O)c2cccs2)c1	5	-6	79*	2	64
CCOc1cc(N2CCOCC2)c(OCC)cc1NC(=O)CN1CCC(Cc2ccccc2)CC1	10	62*	15	0	11
CC(=O)c1ccc(N(C(=O)Cc2c[nH]c3ccccc23)C(C(=O)NC2CCCCC2)c2cccs2)cc1 (stereo unspecified)	33	31	32	1	2
C=CCn1c2ccccc2c2nnc(SCC(=O)O)nc21	5	6	-69	-20	-60*
COc1ccccc1/C=C/CN1CCCC(CCC(=O)NCc2ccc(F)c(F)c2)C1 (stereo unspecified)	-28	68*	-6	0	3
CCc1cc2c(=O)c(-c3nc4ccccc4[nH]3)coc2c(CN2CCCCC2C)c1O (stereo unspecified)	-1	-4	1	0	-3
COc1ccc(CN2CCN(C(=O)C3CCC(CNS(=O)(=O)c4ccccc4)CC3)CC2)c(OC)c1OC (stereo unspecified)	-1	58*	1	1	-1
CCOc1ccc(-n2c(C)c(C(C)=O)c(C(C)=O)c2C)cc1	18	-2	-10	0	0
N#CC(c1nc2ccccc2nc1N1CCOCC1)S(=O)(=O)c1ccccc1 (stereo unspecified)	5	.	.	.	.
